Assay results pooled from the literature.
Lines come from different studies, so protocols differ.
Target: MAP kinase-activated protein kinase 5 (MAPKAPK5, Homo sapiens, UniProt Q8IW41)

`Cc1nc(C2CCN(C(=O)c3ccc(OC(F)(F)F)cc3N)CC2)c2ncc(N3CCN(C)CC3)cc2n1` has a remaining binding of 94% (cell-free assay; competition with immobilised ligand; 1 µM).
With `Cc1ccc(C(=O)NCc2ccsc2)cc1C#Cc1cn(C(C)C)c2ncnc(N)c12` the activity vs control was 92% (enzyme activity; inhibitor; 1 µM).
`Cc1ccc(Nc2nccc(N(C)c3ccc4c(C)n(C)nc4c3)n2)cc1S(N)(=O)=O` has an inhibition of 4% (enzyme activity; inhibitor; 10 µM).
`CN([C@@H]1CCc2c(CC(=O)O)c3cc(S(C)(=O)=O)ccc3n2C1)S(=O)(=O)c1ccc(F)cc1` has a remaining binding of 100% (cell-free assay; competition with immobilised ligand; 1 µM).
`FC(F)(F)Oc1cccc(-c2cnc3ccc(-c4ccncc4)nn23)c1` has an activity vs control of 85% (enzyme activity; inhibitor; radiometric; 1 µM).
For `Cc1ccc(C(=O)Nc2ccc(CN3CCN(C)CC3)c(C(F)(F)F)c2)cc1C#Cc1cnc2cccnn12`, the remaining activity was 84% (enzyme activity; inhibitor; 23.5 nM).
For `CNC(=O)c1cc(Oc2ccc(NC(=O)Nc3ccc(Cl)c(C(F)(F)F)c3)cc2)ccn1`, the inhibition was 18% (enzyme activity; inhibitor; 0.3 µM).
For `CCCS(=O)(=O)Nc1ccc(F)c(C(=O)c2c[nH]c3ncc(-c4ccc(Cl)cc4)cc23)c1F`, the inhibition was under 10% (enzyme activity; inhibitor; 1 µM).
The remaining binding of `O=C1CCc2cc(Nc3cc(OC4CCOCC4)c([N+](=O)[O-])cc3Cl)ccc2N1` is reported as 78% (cell-free assay; competition with immobilised ligand; 1 µM).
`Cc1cc(NC(=O)c2cccc3cc(-c4cccc5[nH]nc(N)c45)ccc23)ccc1F` gave an activity vs control of 103% (enzyme activity; inhibitor; 0.1 µM).
With `CC1=C(C#N)C(c2ccc3c(c2)c(NC(=O)c2ccccc2C)nn3C)C(C#N)=C(C)N1` the remaining binding was 100% (cell-free assay; competition with immobilised ligand; 1 µM).
With `COc1cc(Nc2cnc(C#N)c(O[C@H](C)CN(C)C)n2)ncc1-c1cnn(C)c1` the remaining activity was 97% (enzyme activity; inhibitor; radiometric; 10 µM).
`CNC(=O)Nc1ccc2c(c1)CC[C@@]21OC(=O)N(CC(=O)N(Cc2ccc(F)cc2)[C@@H](C)C(F)(F)F)C1=O` has a remaining binding of 82% (cell-free assay; competition with immobilised ligand; 1 µM).
With `O=C(Nc1cnn(-c2csc(C(=O)NC3COC3)c2)c1)Nc1c(F)cccc1Cl` the remaining activity was 99.7% (enzyme activity; inhibitor; 5 µM).
`CC(C)(C)c1nc(-c2cccc(NS(=O)(=O)c3c(F)cccc3F)c2F)c(-c2ccnc(N)n2)s1` gave a remaining activity of 37% (enzyme activity; inhibitor; radiometric; 1 µM).
The remaining signal of `Cc1ccc(NC(=O)c2ccc(C)c(C(F)(F)F)c2)cc1C#Cc1nn(C2CCC(O)CC2)c2ncnc(N)c12` (stereo not drawn) is reported as 77% (cell-free assay; 10 µM).
The remaining binding of `CO[C@@H](C)c1c(Nc2ccc([C@@H](N(C)C(=O)C3CCS(=O)(=O)CC3)C(F)(F)F)cc2)cnc2cc(Cl)nn12` is reported as 100% (cell-free assay; competition with immobilised ligand; 1 µM).
With `O=C1Nc2ccc(Cl)cc2C1=Cc1cc(Cl)c(O)c(Cl)c1` the remaining signal was 92.4% (cell-free assay; 0.5 µM).
With `CNCc1ccc(-c2cc(-c3nc(-c4ccc(S(=O)(=O)C(C)C)cc4)cnc3N)on2)cc1` the inhibition was 0% (enzyme activity; inhibitor; 0.4 µM).
`Cn1cnc(Br)c1C1=CN(c2ncnc3[nH]cnc23)CCS1` has an inhibition of 20.3% (enzyme activity; inhibitor; radiometric; 50 nM).
The inhibition of `O=C(CSc1nc2nccnc2c(=O)n1CCc1ccccc1)Nc1nccs1` is reported as -2% (enzyme activity; inhibitor; 10 µM).
For `COc1cc2ncnc(Nc3ccc(Oc4ccccc4)cc3C)c2cc1OC`, the inhibition was 3% (enzyme activity; inhibitor; 1 µM).
`O=c1nc(-c2ccccn2)sc2ccccc12` gave a remaining binding of 92% (binding; competition with immobilised ligand; 1 µM).
The inhibition of `CN1CC(Oc2cnc(C#N)cc2-c2ccn3nc(NC(=O)C4CC4)cc3c2)C1` is reported as -14% (enzyme activity; inhibitor; 1 µM).
With `CC(C)(C)C(=O)c1sc(NC2CCCCC2)nc1N` the remaining activity was 103% (enzyme activity; inhibitor; 10 µM).
`N#CCCc1ccc2c(c1)-c1[nH]c3ccc([N+](=O)[O-])cc3c1CC(=O)N2` gave a remaining signal of 94.3% (cell-free assay; 0.5 µM).
For `Nc1nc(Nc2ccccc2)sc1C(=O)c1c(F)cccc1F`, the remaining activity was 63% (enzyme activity; inhibitor; 10 µM).
For `C[C@H](c1ccc(F)cc1)N(Cc1cccc(C(=O)O)c1)C(=O)c1cnc2ccccc2c1`, the remaining binding was 96% (cell-free assay; competition with immobilised ligand; 1 µM).
The remaining activity of `FC(F)c1nc2ccccc2n1-c1nc(N2CCOCC2)nc(N2CCOCC2)n1` is reported as 82% (enzyme activity; inhibitor; 10 µM).
With `COc1ccc(COc2ccc(Cc3cnc(N)nc3N)cc2OC)cc1` the remaining signal was 87.5% (cell-free assay; 0.5 µM).
`C=CC(=O)Nc1cc(Nc2nccc(Nc3cc(Cl)c(F)cc3C(C)(C)O)n2)c(OC)cc1N1CC[C@@H](N(C)C)C1` has an inhibition of 19% (enzyme activity; inhibitor; 1 µM).
`Oc1ccc(-c2nc(-c3ccncc3)c(-c3ccc(F)cc3)[nH]2)cc1` gave a remaining signal of 102% (cell-free assay; 0.5 µM).
For `Cn1c(=O)n(-c2ccc(C(C)(C)C#N)cc2)c2c3cc(-c4cnc5ccccc5c4)ccc3ncc21`, the remaining activity was 93% (enzyme activity; inhibitor; 10 µM).
